# Assay outcomes deposited in PubChem BioAssay by several laboratories.
# NadD block: inhibitors of Staphylococcus aureus NadD | purified NadD enzyme, colorimetric absorbance read-out | inhibition, % at 20 µM | 0.78% of 360,000 active; in the data active = inhibition above about 26%
# MsrA inhibitor: inhibits bovine methionine sulfoxide reductase A; purified bovine MsrA, absorbance read-out; inhibition, % at 15.5 µM; 0.75% of 360,000 active; AID 651718;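 note: 0% = vehicle wells with enzyme and 100% = reference inhibitor wells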
# NR2E3 ag-1: agonists of human NR2E3 nuclear receptor. 0.35% of 360,000 active. Q9Y5X4. AID 602229. inhibition of corepressor binding, % at 3.98 µM. CHO-S Gal4-NCOR/VP16-NR2E3 two-hybrid, luciferase;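 active = inhibition above the mean of all tested compounds plus 3 SD, cut at about 70% in these data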;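 note: 0% = DMSO with NR2E3 transfected cells and 100% = cells lacking NR2E3 construct; higher means lower luciferase signal from less NR2E3 corepressor binding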
# Target sequence (Q9Y5X4 whole entry, looked up, the tested form may be a part): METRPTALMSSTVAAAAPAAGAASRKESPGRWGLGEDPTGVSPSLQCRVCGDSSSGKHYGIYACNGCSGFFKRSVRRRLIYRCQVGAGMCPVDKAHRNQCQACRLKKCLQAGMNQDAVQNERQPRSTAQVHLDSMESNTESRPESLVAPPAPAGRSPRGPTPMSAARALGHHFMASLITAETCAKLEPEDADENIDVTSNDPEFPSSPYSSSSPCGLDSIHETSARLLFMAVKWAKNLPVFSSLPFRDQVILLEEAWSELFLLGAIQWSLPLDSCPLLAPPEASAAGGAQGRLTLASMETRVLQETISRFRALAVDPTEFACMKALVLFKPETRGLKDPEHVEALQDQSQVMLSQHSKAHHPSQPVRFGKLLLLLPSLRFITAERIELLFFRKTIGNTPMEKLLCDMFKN
# GalR3 antag: blocks the human galanin receptor 3; O60755; HEK293 GalR3-CNG cAMP membrane potential fluorescence; galR3 body fused to GalR1 C-terminus; inhibition, % at 3 µM; 0.44% of 360,000 active; AID 651719;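 active = inhibition above the screen-wide average plus 3 SD, cut at about 13% in these data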;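 note: forskolin and galanin both at EC90 stimulate the cells; cAMP rise reported by CNG channel membrane potential dye signal; 0% = forskolin plus galanin with DMSO and 100% = forskolin alone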
# Target sequence (O60755 1-299 limits assumed): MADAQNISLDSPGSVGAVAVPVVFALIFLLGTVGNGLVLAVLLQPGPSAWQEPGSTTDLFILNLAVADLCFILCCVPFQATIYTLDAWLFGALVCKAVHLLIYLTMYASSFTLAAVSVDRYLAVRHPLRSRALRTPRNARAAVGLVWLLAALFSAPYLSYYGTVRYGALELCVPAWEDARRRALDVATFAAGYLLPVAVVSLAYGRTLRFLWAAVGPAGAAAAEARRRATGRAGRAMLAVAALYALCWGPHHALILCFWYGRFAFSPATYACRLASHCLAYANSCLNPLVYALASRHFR
# NR2E3 ag-2: agonists of human nuclear receptor NR2E3 | 0.12% of 320,000 active | inhibition of corepressor binding, % at 4.78 µM | AID 2300 | GST-NR2E3/biotin-RetCOR TR-FRET, 1536-well;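 active = percent inhibition above the cutoff of mean plus 3 SD of all tested compounds, set per screening campaign, cut at about 20% in these data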;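 note: 0% = DMSO wells and 100% = biotin wells as full block of FRET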
#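 System: GST-tagged NR2E3 plus biotinylated RetCOR corepressor; Buffer or medium: pH 7.5 Tris-based buffer; Probe or stimulus: RetCOR corepressor, biotinylated, 7 nM; Doses: compound at 4.8 µM, single dose; Schedule: 5 h incubation at 4 °C; Technique: time-resolved FRET; Evaluation: percent inhibition of TR-FRET ratio; Replication: one well per compound, singlicate testing.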
# MsrA act: bovine methionine sulfoxide reductase A activation; activation, % at 10.6 µM; purified bovine MsrA, absorbance read-out; 0.3% of 360,000 active; in the data active = activation above about 7.5%;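 note: 0% = vehicle and 100% = reference activator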
# NadD conf: NadD (S. aureus) inhibition, single concentration confirmation | shares compounds with NadD block | 13% of 2,000 active | purified S. aureus NadD, colorimetric enzyme assay | inhibition, % at 20 µM; in the data active = inhibition mostly above about 42%, no sharp cut-off; inactive = mostly below about 42%
# MsrA conf: bovine MsrA inhibition, confirmed; shares compounds with MsrA inhibitor; purified bovine MsrA, absorbance read-out; inhibition, % at 15.5 µM; 41% of 2,300 active; AID 651822;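 note: coupled to thioredoxin reductase with NADPH and selenocystamine and DMSO as substrate; 0% = vehicle only and 100% = full effect of reference inhibitor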
# GalR3 conf: confirmation of human galanin receptor 3 antagonists. shares compounds with GalR3 antag. HEK293 GalR3 CNG cAMP biosensor, membrane potential fluorescence; galR3 fused to GalR1 carboxy tail; challenged with forskolin and galanin at EC90. inhibition, % at 3 µM. 59% of 1,600 active. AID 652245;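 active = inhibition above the primary screen's cutoff, the mean inhibition of all screened compounds plus 3 SD, cut at about 13% in these data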;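 note: 0% = forskolin plus galanin and 100% = forskolin alone with DMSO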
# CNG parental: acts as nonspecific agonist in parental HEK-CNG cells; activation, % at 3 µM; HEK293-CNG parental cells, cAMP membrane potential fluorescence; normalised: DMSO wells 0%, forskolin wells 100%; shares compounds with GalR3 antag; AID 652268; 10% of 1,600 active; in the data active = activation above about 1.3%
# The depositor's hits bear a star; nt = no result shown. A selection: hits, their analogues and other compounds. The true share with any hit is near 2.5%. Cut-off read from the data, not from the text of the source, unless noted: active = inhibition above about 4.5%; inactive = the rest.
SMILES,NadD block,MsrA inhibitor,NR2E3 ag-1,GalR3 antag,NR2E3 ag-2,MsrA act,NadD conf,MsrA conf,others
O=C(O)c1ccc(N/N=C/c2c(F)cccc2Cl)cc1,-5.2,6.5*,-78.6,-9.1,-1.8,-6.3,nt,4.4,
COc1ccccc1NS(=O)(=O)c1cccc(C(=O)N/N=C/c2cn(-c3ccccc3)nc2-c2ccccc2)c1,32.6*,6.1*,-15.3,-11.5,-3.0,-5.7,25.1,3.6,
N#C/C(=C/c1cn(-c2ccccc2)nc1-c1cccc(S(=O)(=O)N2CCCC2)c1)C(=O)NCc1ccco1,45.6*,1.6,-18.1,13.8*,3.0,-4.2,48.6*,nt,GalR3 conf=23.0*;CNG parental=0.6
COc1cc(OC)cc(-c2c(C#Cc3ccsc3)c3cc(-c4cccc5[nH]cc(C=O)c45)ccc3n2C)c1,45.8*,4.9*,24.3,5.6,nt,-11.4,29.0,3.0,
Cc1ccc[n+](-c2[nH]c(=O)sc2/C=N/NC(=O)c2ccccc2[O-])c1,-3.1,4.9*,-11.8,1.6,-3.6,-4.3,nt,0.9,
O=C1NC[C@H](Cc2ccc(O)cc2)N(C[C@@H]2CCCN2C[C@H](Cc2ccc(O)cc2)N2C[C@H](Cc3ccccc3)N(CC3CCCCCC3)C(=O)C2=O)C1=O,45.0*,0.1,8.9,-5.7,nt,0.5,39.5,nt,
Cc1ccc(/C=c2\sc3nc(-c4ccco4)nn3c2=O)o1,26.0,nt,-12.2,nt,0.7,-1.7,nt,nt,
Cc1cccc(C)c1NC(=O)COC(=O)c1c2c(nc3ccccc13)/C(=C\c1ccc3c(c1)OCO3)CCC2,47.8*,1.3,-31.9,nt,-1.0,-2.0,6.0,nt,GalR3 conf=-3.3;CNG parental=0.2
COc1cccc(S(=O)(=O)NCC(=O)Nc2ccc(C(C)(C)C)cc2)c1,-9.1,-1.1,-9.8,-4.4,1.1,-3.2,nt,nt,
CCC(=O)Nc1ccccc1N1CCN(c2ccc(F)cc2)CC1,-4.2,0.9,6.2,-4.2,0.7,-2.5,nt,nt,
O=C(O)COc1ccccc1/C=N/NC(=O)c1cc(-c2ccc(Cl)cc2)nc2ccccc12,23.7*,5.0*,-44.4,5.9,-4.2,-5.8,53.0*,4.1,
Nc1cc(OC(=O)c2c(F)cccc2Cl)nn1S(=O)(=O)c1ccccc1,-9.5,0.8,13.6,-8.4,0.2,-5.6,nt,nt,
COc1ccc(/C=C/CN2CCN(Cc3ccc(F)cc3)C(CCO)C2)cc1 (stereo not given),-8.0,1.0,7.7,-4.6,2.2,-2.4,nt,nt,
O=C1CC(Sc2nnnn2-c2ccccc2)C(=O)N1c1cccc(Cl)c1 (stereo not given),-5.7,-0.6,-18.0,-6.5,0.1,-0.7,nt,nt,
CN1/C(=C\C(=O)Nc2cccc(Cl)c2)C(C)(C)c2ccccc21,5.7,2.2,-0.8,-3.4,4.4,-13.5,nt,nt,
CN1CCN(CC(=O)Nc2ccccc2[N+](=O)[O-])CC1,-0.3,-0.1,-9.1,-2.9,-2.4,-4.7,nt,nt,
CN(C(=O)COC(=O)Cc1c(Cl)cccc1Cl)C1CCS(=O)(=O)C1 (stereo not given),5.9,2.6,10.4,-0.5,2.3,-2.3,nt,nt,
Cn1nccc1C(=O)Nn1cnnc1,-0.4,-1.1,-38.2,nt,-1.6,-1.2,nt,nt,GalR3 conf=6.0;CNG parental=0.1
Cc1c(NC(=O)/C(C#N)=C/c2ccc(-c3ccc(Cl)c(Cl)c3)o2)c(=O)n(-c2ccccc2)n1C,32.8*,0.1,-8.4,-0.3,1.3,-3.1,8.3,nt,
Cn1c(CCN2CCCCC2)nc2cc(NC(=O)C3CCCCC3)ccc21,-3.6,0.3,-8.1,-3.8,2.5,-2.8,nt,nt,
COc1ccc(N/N=C(\C=N\O)C(=O)c2ccc(OC)cc2)cc1,-4.1,10.7*,-51.9,-0.8,-2.3,-6.3,nt,5.0*,
CCn1c2ccccc2c2cc(NC(=O)COC(=O)c3cc(Cl)c(N)cc3OC)ccc21,35.8*,0.7,-12.2,-5.2,-1.6,-3.0,26.2,nt,
O=C(Nc1ccc(-c2nc3ccccc3o2)c(O)c1)c1cc(-n2cnnc2)ccc1Cl,29.6*,4.8*,-1.3,-3.2,-3.3,2.9,11.5,0.0,
CC(=Cc1cccs1)C(=O)c1ccccc1,-10.0,1.2,-13.0,-6.4,nt,-5.6,nt,nt,
CCC(C)NC(=O)c1ccc2nc(Cc3ccc(OC)cc3)oc2c1 (stereo not given),-1.3,-0.1,-19.0,-5.0,-0.1,-3.8,nt,nt,
SMILES,NadD block,MsrA inhibitor,NR2E3 ag-1,GalR3 antag,NR2E3 ag-2,MsrA act,NadD conf,MsrA conf,others
COCCn1c(=NC(=O)c2ccc(S(=O)(=O)N3CCc4ccccc4C3)cc2)sc2cc(S(N)(=O)=O)ccc21,70.8*,5.9*,-6.3,-3.0,-0.2,-9.3,36.1,3.7,
COc1ccc(/C=C(/NC(=O)c2ccccc2)C(=O)NC2CCS(=O)(=O)C2)cc1 (stereo not given),-2.7,3.1,-6.0,nt,-3.5,0.2,nt,nt,GalR3 conf=1.4;CNG parental=0.1
O=C(NCc1ccc(/C=N\NC(=O)C(=O)Nc2ccccc2Br)o1)C(=O)Nc1ccccc1,35.7*,-0.5,-22.6,-9.9,-0.8,-1.1,7.5,nt,
CC(=O)Nc1ccc(NC(=O)c2nc(S(=O)(=O)Cc3ccccc3)ncc2Cl)cc1,-4.8,-0.3,10.9,-5.7,1.4,-3.0,nt,nt,
c1ccc2c(c1)C(=Nn1cnnc1)c1ccccc1-2,-5.9,-0.3,-18.3,-7.9,-0.1,-5.1,nt,nt,
Cn1c(C(C#N)C(=O)c2ccco2)nc2ccccc21 (stereo not given),0.4,5.1*,-66.0,-3.9,5.1,-2.6,nt,5.5*,
N#Cc1c(-c2ccccc2)c(-c2ccccc2)nn(CC(=O)NNC(=O)Nc2ccc(Cl)c(Cl)c2)c1=O,51.3*,1.4,-86.8,-5.5,-0.1,-2.6,44.1,nt,
c1cncc(-c2nnc3sc(C4CCCCC4)nn23)c1,-4.8,0.7,-11.8,nt,0.3,4.2,nt,nt,GalR3 conf=4.4;CNG parental=0.2
COc1ccc(/C=N/NC(=O)c2ccc(CN3c4cccc5cccc(c45)S3(=O)=O)cc2)cc1,31.4*,5.0*,-14.7,-2.5,2.8,0.4,32.6,5.2*,
CCOCCCNC(=S)Nc1cc(C)cc(C)c1,0.5,-0.9,-2.4,-0.3,2.4,-2.2,nt,nt,
O=C(CSc1nnnn1-c1cccnc1)Nc1ccc(F)cc1F,-2.3,-0.1,7.2,3.6,-1.0,-10.5,nt,nt,
NC(=O)NCC(c1ccccc1)C1CCCCC1 (stereo not given),2.5,1.0,5.0,-3.8,3.9,-1.5,nt,nt,
COc1ccc(NC(=O)N(C)C[C@H]2Oc3ccc(NC(=O)c4ccncc4)cc3C(=O)N([C@H](C)CO)C[C@@H]2C)cc1,39.5*,0.0,10.9,-4.6,nt,-7.4,41.4*,nt,
COc1ccccc1CN1CC(C(=O)N2CCCCO2)CCC1=O (stereo not given),-4.7,-0.3,-90.3,0.9,-0.2,-2.6,nt,nt,
